≈ marks a conversion by molar mass, not a printed value.
What was measured:
[1] = Kinetic solubility of the compound in pH 7.4 PBS by nephelometric method; assay type: physicochemical; conditions: read-out: Kinetic_solubility
[2] = Half life in mouse liver microsomes at 0.1 uM in presence of NADPH by LC-MS/MS analysis; assay type: ADME, Microsome; conditions: for half-life at 0.1 µM: liver microsomes
Outline: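 Mouse liver microsomes at 0.33 mg/mL protein with 5 mM MgCl2, 0.1 μM compound, 1 mM NADPH, 0.1 M Tris/HCl pH 7.4, final DMSO 0.01%. Pre-warmed 10 min at 37 °C, started with NADPH. Sampled at 0, 7, 17, 30 and 60 min, quenched with methanol, analysed by LC-MS/MS in duplicate. T1/2 = -0.693/k from first-order consumption.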

[3] = Stability in rat blood assessed as parent compound remaining at 5 uM measured after 5 hrs by LC-MS/MS analysis; assay type: ADME, tissue-based; conditions: read-out: Stability
Outline: (§1)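 Compound at 5 μM in fresh rat blood at 37 °C; samples at 0, 0.5, 1.0, 2.0 and 5.0 h, stopped by methanol protein precipitation; percentage of residual parent measured by LC-MS/MS.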

[4] = AUC (0 to t) in Sprague-Dawley rat at 10 mg/kg, iv by LC-MS/MS analysis; assay type: ADME, organism-based; conditions: in vivo
Outline: (§2)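 SD rats dosed IV 10 mg/kg, PO 20 mg/kg or IP 20 mg/kg in 5% DMSO + 5% Tween-80 in 90% saline. Blood collected after dosing and spun to plasma. Plasma deproteinized with methanol containing internal standard, centrifuged, diluted with methanol and spun again. Compound in supernatant quantified by LC/MS/MS.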

[5] = AUC (0 to infinity) in Sprague-Dawley rat at 10 mg/kg, iv by LC-MS/MS analysis; assay type: ADME, organism-based; design: dose 10 mg/kg, time infinity, route intravenous; conditions: in vivo; outline: as §2
[6] = MRT in Sprague-Dawley rat at 10 mg/kg, iv by LC-MS/MS analysis; assay type: ADME, organism-based; conditions: in vivo
Outline: (§3)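 SD rats dosed in 5% DMSO + 5% Tween-80 in 90% saline, IV 10 mg/kg, PO 20 mg/kg or IP 20 mg/kg; blood collected and centrifuged to plasma, which was deproteinized with methanol containing internal standard, diluted and re-centrifuged; concentrations by LC/MS/MS.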

[7] = Half life in Sprague-Dawley rat at 10 mg/kg, iv by LC-MS/MS analysis; assay type: ADME, organism-based; conditions: in vivo; outline: as §2
[8] = Clearance in Sprague-Dawley rat at 10 mg/kg, iv by LC-MS/MS analysis; assay type: ADME, organism-based; conditions: in vivo; outline: as §2
[9] = Volume of distribution at steady state in Sprague-Dawley rat at 10 mg/kg, iv by LC-MS/MS analysis; assay type: ADME, organism-based; conditions: in vivo; outline: as §3
[10] = Tmax in Sprague-Dawley rat at 20 mg/kg, po by LC-MS/MS analysis; assay type: ADME, organism-based; conditions: in vivo; outline: as §3
[11] = Cmax in Sprague-Dawley rat at 20 mg/kg, po by LC-MS/MS analysis; assay type: ADME, organism-based; design: dose 20 mg/kg, route oral; conditions: in vivo; outline: as §2
[12] = AUC (0 to t) in Sprague-Dawley rat at 20 mg/kg, po by LC-MS/MS analysis; assay type: ADME, organism-based; conditions: in vivo; outline: as §2
[13] = AUC (0 to infinity) in Sprague-Dawley rat at 20 mg/kg, po by LC-MS/MS analysis; assay type: ADME, organism-based; design: dose 20 mg/kg, route oral, time infinity; conditions: in vivo; outline: as §2
[14] = MRT in Sprague-Dawley rat at 20 mg/kg, po by LC-MS/MS analysis; assay type: ADME, organism-based; conditions: in vivo; outline: as §3
[15] = Half life in Sprague-Dawley rat at 20 mg/kg, po by LC-MS/MS analysis; assay type: ADME, organism-based; conditions: in vivo; outline: as §2
[16] = Oral bioavailability in Sprague-Dawley rat at 20 mg/kg by LC-MS/MS analysis; assay type: ADME, organism-based; conditions: in vivo; outline: as §3
[17] = Tmax in Sprague-Dawley rat at 20 mg/kg, ip by LC-MS/MS analysis; assay type: ADME, organism-based; conditions: in vivo; outline: as §3
[18] = Cmax in Sprague-Dawley rat at 20 mg/kg, ip by LC-MS/MS analysis; assay type: ADME, organism-based; design: dose 20 mg/kg, route intraperitoneal; conditions: in vivo; outline: as §2
[19] = AUC (0 to t) in Sprague-Dawley rat at 20 mg/kg, ip by LC-MS/MS analysis; assay type: ADME, organism-based; conditions: in vivo; outline: as §2
[20] = AUC (0 to infinity) in Sprague-Dawley rat at 20 mg/kg, ip by LC-MS/MS analysis; assay type: ADME, organism-based; design: dose 20 mg/kg, time infinity, route intraperitoneal; conditions: in vivo; outline: as §2
[21] = MRT in Sprague-Dawley rat at 20 mg/kg, ip by LC-MS/MS analysis; assay type: ADME, organism-based; conditions: in vivo; outline: as §3
[22] = Half life in Sprague-Dawley rat at 20 mg/kg, ip by LC-MS/MS analysis; assay type: ADME, organism-based; conditions: in vivo; outline: as §2
[23] = Drug metabolism in mouse liver microsomes at 3 uM measured after 180 mins by UPLC-UV/Q-TOF MS analysis; assay type: ADME, Microsome; conditions: 3 h
[24] = Drug metabolism in human liver microsomes assessed as oxidation at 3 uM measured after 180 mins by UPLC-UV/Q-TOF MS analysis; assay type: ADME, Microsome; conditions: 3 h
[25] = Drug metabolism in monkey liver microsomes assessed as oxidation at 3 uM measured after 180 mins by UPLC-UV/Q-TOF MS analysis; assay type: ADME, Macaca mulatta, Microsome; conditions: rhesus monkey, 3 h
[26] = Drug metabolism in dog liver microsomes assessed as oxidation at 3 uM measured after 180 mins by UPLC-UV/Q-TOF MS analysis; assay type: ADME, Canis lupus familiaris, Microsome; conditions: 3 h
[27] = Drug metabolism in rat liver microsomes assessed as oxidation at 3 uM measured after 180 mins by UPLC-UV/Q-TOF MS analysis; assay type: ADME, Microsome; conditions: 3 h
[28] = Drug metabolism in mouse liver microsomes assessed as oxidation at 3 uM measured after 180 mins by UPLC-UV/Q-TOF MS analysis; assay type: ADME, Microsome; conditions: 3 h
[29] = Drug metabolism in human liver microsomes assessed as amino demethylation at 3 uM measured after 180 mins by UPLC-UV/Q-TOF MS analysis; assay type: ADME, Microsome; conditions: 3 h
[30] = Drug metabolism in monkey liver microsomes assessed as amino demethylation at 3 uM measured after 180 mins by UPLC-UV/Q-TOF MS analysis; assay type: ADME, Macaca mulatta, Microsome; conditions: rhesus monkey, 3 h
[31] = Drug metabolism in dog liver microsomes assessed as amino demethylation at 3 uM measured after 180 mins by UPLC-UV/Q-TOF MS analysis; assay type: ADME, Canis lupus familiaris, Microsome; conditions: 3 h
[32] = Drug metabolism in rat liver microsomes assessed as amino demethylation at 3 uM measured after 180 mins by UPLC-UV/Q-TOF MS analysis; assay type: ADME, Microsome; conditions: 3 h
Outline: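 Human, mouse, rat, dog or monkey liver fractions (1.0×10^6 cells/mL) in William's medium E (pH 7.4) with 3.0 μM substrate, 37 °C for 180 min. Stopped with equal volume ice-cold acetonitrile. Duplicates pooled per species, spun, dried under nitrogen, reconstituted in acetonitrile/water 10:90. Metabolites profiled by UPLC-UV/Q-TOF MS.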

[33] = Drug metabolism in mouse liver microsomes assessed as amino demethylation at 3 uM measured after 180 mins by UPLC-UV/Q-TOF MS analysis; assay type: ADME, Microsome; conditions: 3 h
[34] = Tmax in Sprague-Dawley rat at 10 mg/kg, iv by LC-MS/MS analysis; assay type: ADME, organism-based; conditions: in vivo; outline: as §3
[35] = Cmax in Sprague-Dawley rat at 10 mg/kg, iv by LC-MS/MS analysis; assay type: ADME, organism-based; design: dose 10 mg/kg, route intravenous; conditions: in vivo; outline: as §2
[36] = Stability in rat blood at 5 uM measured after 5 hrs by LC-MS/MS analysis; assay type: ADME, tissue-based; outline: as §1

Cc1ccc2oc(-c3c4c(N)n[nH]c(=O)c4nn3-c3ccc(NC(=O)/C=C/CN4CCOCC4)cc3)c(C)c2c1
solubility kinetic [1]: 50 µM (≈ 27 µg/mL)

Cc1c(-c2c3c(N)n[nH]c(=O)c3nn2-c2ccc(NC(=O)/C=C/CN(C)C)cc2)oc2ccc(Cl)cc12
solubility kinetic [1]: 200 µM (≈ 104 µg/mL)
t1/2 ([2]; microsomes, 0.1 µM): 1.72 h
remaining at 5 h, 5 µM [3]: 20%
AUC(0-t) [4]: 4310 ng·h/mL
AUC(0-inf) [5]: 4410 ng·h/mL
MRT [6]: 1.64 h
half-life [7]: 8.55 h
CL [8]: 37.8 mL/min/kg
Vdss [9]: 28 L/kg
Tmax [10]: 0.5 h
Cmax [11]: 7.3 ng/mL
AUC(0-t) [12]: 32.6 ng·h/mL
AUC(0-inf) [13]: 51.5 ng·h/mL
MRT [14]: 7.33 h
half-life [15]: 21.6 h
bioavailability [16]: 0%
Tmax [17]: 0.5 h
Cmax [18]: 5040 ng/mL
AUC(0-t) [19]: 16800 ng·h/mL
AUC(0-inf) [20]: 17000 ng·h/mL
MRT [21]: 3.3 h
half-life [22]: 4.63 h
Drug metabolism [23]: 20%
Drug metabolism [24]: Metabolite_Detected
Drug metabolism [25]: Metabolite_Detected
Drug metabolism [26]: Metabolite_Detected
Drug metabolism [27]: Metabolite_Detected
Drug metabolism [28]: Metabolite_Detected
Drug metabolism [29]: Metabolite_Detected
Drug metabolism [30]: Metabolite_Detected
Drug metabolism [31]: Metabolite_Detected
Drug metabolism [32]: Metabolite_Detected
Drug metabolism [33]: Metabolite_Detected

CC(=O)c1cc(Br)ccc1O
solubility kinetic [1]: 50 µM (≈ 10.8 µg/mL)

CC(=O)c1ccccc1O
solubility kinetic [1]: 50 µM (≈ 6.81 µg/mL)

C=CC(=O)Nc1ccc(-n2nc3c(=O)[nH]nc(N)c3c2-c2oc3ccc(Cl)cc3c2C)cc1
solubility kinetic [1]: 20 µM (≈ 9.22 µg/mL)
half-life at 0.1 µM [2]: 0.483 h

C=CC(=O)Nc1ccc(-n2nc3c(=O)[nH]nc(N)c3c2-c2oc3ccc(C)cc3c2C)cc1
solubility kinetic [1]: 20 µM (≈ 8.81 µg/mL)
half-life at 0.1 µM [2]: 0.517 h
Tmax [34]: 4.98 min
Cmax [35]: 1880 ng/mL
AUC(0-t) [4]: 1090 ng·h/mL
AUC(0-inf) [5]: 1270 ng·h/mL
MRT ([6]; Sprague-Dawley, read-out: MRT): 5.04 h
half-life [7]: 6.25 h
clearance ([8]; Sprague-Dawley): 143 mL/min/kg
Tmax [10]: 0.861 h
Cmax [11]: 12.9 ng/mL
AUC(0-t) [12]: 6.4 ng·h/mL
AUC(0-inf) [13]: 6.4 ng·h/mL
MRT [14]: 2.17 h
half-life [15]: 1.77 h
bioavailability [16]: 0.29%

Cc1ccc2oc(-c3c4c(N)n[nH]c(=O)c4nn3-c3ccc(NC(=O)/C=C/CN(C)C)cc3)c(C)c2c1
solubility kinetic [1]: 50 µM (≈ 24.9 µg/mL)
half-life at 0.1 µM [2]: 1.05 h
Stability [36]: Stable

Cc1c(-c2c3c(N)n[nH]c(=O)c3nn2-c2ccc(NC(=O)/C=C/CN(C)C)cc2)oc2ccc(Br)cc12
solubility kinetic [1]: 50 µM (≈ 28.1 µg/mL)
